Experimental data published in ChEMBL document CHEMBL4359864, “The synthesis and in vitro biological evaluation of novel fluorinated tetrahydrobenzo[j]phenanthridine-7,12-diones against Mycobacterium tuberculosis” (Eur J Med Chem, 2019).
pIC50: −log10 of the molar value. Converted amounts (≈) assume the structure as drawn.

What was measured:
[1] = system: Klebsiella pneumoniae; test: Antibacterial activity against Klebsiella pneumoniae ATCC 13883 incubated for 24 hrs by resazurin dye based fluorimetric assay; assay type: functional, organism-based; details: ATCC 13883, 24 h
In short: (§1)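 Resazurin microtiter assay: compounds from 10 mM DMSO stock, twofold serial dilutions from 64 µM final in growth medium, in triplicate. Inoculum from frozen glycerol stocks. Exposure 24 h, or 7 days for Mtb H37Ra (7H9 + 0.5% glycerol + 10% OADC). Then 0.01% resazurin was added and plates were incubated at 37°C until pink. Fluorescence read at ex 550/em 590 nm; mean of triplicates.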

[2] = system: CYP450; test: Microsomal stability in mouse liver microsomes assessed as CYP450-mediated metabolism by measuring compound remaining at 5 uM and measured for 15 mins in presence of NADPH by UPLC-MS/MS analysis (reference value: 100%); assay type: ADME; details: read-out: Stability
In short: (§2)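 Compound at 5 µM with 0.5 mg/mL liver microsomes in PBS. Phase I was started with 1 mM NADPH; phase II used 2 mM UDPGA. Diclofenac served as reference. Samples taken at 0, 15, 30 and 60 min were quenched in ice-cold acetonitrile, centrifuged at 4°C and analysed by LC-MS. Mean of at least two replicates ± SD.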

[3] = system: Staphylococcus aureus; test: Antibacterial activity against Staphylococcus aureus ATCC 6538 incubated for 24 hrs by resazurin dye based fluorimetric assay; assay type: functional, organism-based; details: ATCC 6538, 24 h; in short: as §1
[4] = biological target: T1, UGT (Homo sapiens, UniProt O60656+O75310+O75795+P06133+P0DTE4+P0DTE5+P16662+P19224+P22309+P22310+P35503+P35504+P36537+P54855+Q6UWM9+Q9BY64+Q9HAW7+Q9HAW8+Q9HAW9); test: Microsomal stability in human liver microsomes assessed as UGT-mediated metabolism by measuring compound remaining at 5 uM and measured for 60 mins in presence of UDPGA by UPLC-MS/MS analysis (reference value: 100%); assay type: ADME; details: read-out: Stability; in short: as §2
[5] = Selectivity index, ratio of […] for cytotoxicity against mouse J774A.1 cells; assay type: toxicity, cell-based; details: read-out: Selectivity Index
[6] = system: CYP450; test: Microsomal stability in mouse liver microsomes assessed as CYP450-mediated metabolism by measuring compound remaining at 5 uM and measured for 60 mins in presence of NADPH by UPLC-MS/MS analysis (reference value: 100%); assay type: ADME; details: read-out: Stability; in short: as §2
[7] = system: Enterococcus faecium; test: Antibacterial activity against Enterococcus faecium ATCC 19434 incubated for 24 hrs by resazurin dye based fluorimetric assay; assay type: functional, organism-based; details: ATCC 19434, 24 h; in short: as §1
[8] = system: Escherichia coli; test: Antibacterial activity against Escherichia coli ATCC 8739 incubated for 24 hrs by resazurin dye based fluorimetric assay; assay type: functional, organism-based; details: ATCC 8739, ATCC 8739, 24 h; in short: as §1
[9] = biological target: T1, UGT; test: Microsomal stability in human liver microsomes assessed as UGT-mediated metabolism by measuring compound remaining at 5 uM and measured for 15 mins in presence of UDPGA by UPLC-MS/MS analysis (reference value: 100%); assay type: ADME; details: read-out: Stability; in short: as §2
[10] = Antimycobacterial activity against Mycobacterium avium subsp. avium ATCC 25291 by resazurin dye based fluorimetric assay; assay type: functional
In short: (§3)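 Resazurin microtiter method as for the bacterial panel. Mycobacteria grown in 7H9 with 10% OADC and 0.5% glycerol; for BCG, 0.05% Tween 80 replaced the glycerol. Cultures were sonicated and needle-passed to single cells. Incubation at 37°C, or 32°C for M. marinum. Fluorescence read at ex 550/em 590 nm; mean of triplicates.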

[11] = system: UGT; test: Microsomal stability in mouse liver microsomes assessed as UGT-mediated metabolism by measuring compound remaining at 5 uM and measured for 60 mins in presence of UDPGA by UPLC-MS/MS analysis (reference value: 100%); assay type: ADME; details: read-out: Stability; in short: as §2
[12] = system: Mycobacterium tuberculosis; test: Antimycobacterial activity against Mycobacterium tuberculosis H37Ra lux incubated for 7 days by luminometric assay; assay type: functional, organism-based; details: 168 h
In short: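 Twofold serial dilutions in 7H9/OADC/glycerol, in triplicate, inoculated with a suspension of 10.000 RLU per mL. After 7 days, n-decanal (1% v/v in ethanol) was added and luminescence read. IC50 and MIC (90% growth reduction) were derived from the mean of triplicates.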

[13] = biological target: T2, CYP450 (Homo sapiens, UniProt P04798+P05177+P05181+P08684+P10632+P10635+P11509+P11712+P13584+P20813+P20815+P20853+P24462+P24903+P33260+P33261+P51589+P78329+P98187+Q02928+Q08477+Q16678+Q16696+Q5TCH4+Q6VVX0+Q7Z449+Q8TAV3+Q96SQ9+Q9HB55); test: Microsomal stability in human liver microsomes assessed as CYP450-mediated metabolism by measuring compound remaining at 5 uM and measured for 15 mins in presence of NADPH by UPLC-MS/MS analysis (reference value: 100%); assay type: ADME; details: read-out: Stability; in short: as §2
[14] = biological target: T1, UGT; test: Microsomal stability in human liver microsomes assessed as UGT-mediated metabolism by measuring compound remaining at 5 uM and measured for 30 mins in presence of UDPGA by UPLC-MS/MS analysis (reference value: 100%); assay type: ADME; details: read-out: Stability; in short: as §2
[15] = system: UGT; test: Microsomal stability in mouse liver microsomes assessed as UGT-mediated metabolism by measuring compound remaining at 5 uM and measured for 30 mins in presence of UDPGA by UPLC-MS/MS analysis (reference value: 100%); assay type: ADME; details: read-out: Stability; in short: as §2
[16] = Cytotoxicity against mouse J774A.1 cells assessed as reduction in cell viability incubated for 24 hrs by neutral red uptake assay; assay type: cell-based, J774.A1
In short: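 J774A.1 cells in DMEM + 10% iFCS, 37°C, 5% CO2, seeded at 40.000 cells/well and left overnight. Twofold dilutions from 128 µM final; 24 h exposure. Neutral red uptake for 3 h, dye extracted with 1:1 ethanol/acetic acid, OD read at 530 nm (reference 620 nm). CC50 = 50% reduction in uptake; mean of triplicates.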

[17] = biological target: T2, CYP450; test: Microsomal stability in human liver microsomes assessed as CYP450-mediated metabolism by measuring compound remaining at 5 uM and measured for 30 mins in presence of NADPH by UPLC-MS/MS analysis (reference value: 100%); assay type: ADME; details: read-out: Stability; in short: as §2
[18] = system: CYP450; test: Microsomal stability in mouse liver microsomes assessed as CYP450-mediated metabolism by measuring compound remaining at 5 uM and measured for 30 mins in presence of NADPH by UPLC-MS/MS analysis (reference value: 100%); assay type: ADME; details: read-out: Stability; in short: as §2
[19] = system: Streptococcus pneumoniae; test: Antibacterial activity against Streptococcus pneumoniae ATCC BAA-334 incubated for 24 hrs by resazurin dye based fluorimetric assay; assay type: functional, organism-based; details: ATCC BAA-334, 24 h; in short: as §1
[20] = system: Mycobacterium marinum; test: Antimycobacterial activity against Mycobacterium marinum NCTC 2275 by resazurin dye based fluorimetric assay; assay type: functional, organism-based; in short: as §3
[21] = system: UGT; test: Microsomal stability in mouse liver microsomes assessed as UGT-mediated metabolism by measuring compound remaining at 5 uM and measured for 15 mins in presence of UDPGA by UPLC-MS/MS analysis (reference value: 100%); assay type: ADME; details: read-out: Stability; in short: as §2
[22] = biological target: T2, CYP450; test: Microsomal stability in human liver microsomes assessed as CYP450-mediated metabolism by measuring compound remaining at 5 uM and measured for 60 mins in presence of NADPH by UPLC-MS/MS analysis (reference value: 100%); assay type: ADME; details: read-out: Stability; in short: as §2
[23] = system: Pseudomonas aeruginosa; test: Antibacterial activity against Pseudomonas aeruginosa ATCC 9027 incubated for 24 hrs by resazurin dye based fluorimetric assay; assay type: functional, organism-based; details: ATCC 9027, 24 h; in short: as §1
[24] = system: Mycobacterium tuberculosis; test: Antibacterial activity against Mycobacterium tuberculosis H37Ra ATCC 25177 incubated for 7 days by resazurin dye based fluorimetric assay; assay type: functional, organism-based; details: H37Ra ATCC 25177, 168 h; in short: as §1

Q: With `O=C1C2=C(C(=O)c3c1cnc1ccc(C(F)(F)F)cc31)C1CCC2C1` (stereo not given) as the compound, how does the pIC50 [1] read?
A: < 4.19

Q: And the remaining at 0.25 h, 5 µM [2]?
A: 100%

Q: And the pIC50 [3]?
A: < 4.19

Q: And the remaining at 1 h, 5 µM [4]?
A: 69%

Q: What about the selectivity ratio [5] of the same compound?
A: 11.8

Q: And the remaining at 1 h, 5 µM [6]?
A: 100%

Q: And the pIC50 [7]?
A: < 4.19

Q: And the pIC50 [8]?
A: < 4.19

Q: What about the remaining at 0.25 h, 5 µM [9] of the same compound?
A: 100%

Q: And the pIC50 [10]?
A: 5.07

Q: What about the remaining at 1 h, 5 µM [11] of the same compound?
A: 78%

Q: What about the pIC50 [12] of the same compound?
A: 5.60

Q: What about the MIC90 [12] of the same compound?
A: 9.23 µM (≈ 3.17 µg/mL)

Q: And the remaining at 0.25 h, 5 µM [13]?
A: 100%

Q: What about the remaining at 0.5 h, 5 µM [14] of the same compound?
A: 74%

Q: What about the remaining at 0.5 h, 5 µM [15] of the same compound?
A: 81%

Q: And the CC50 at 24 h [16]?
A: 108 µM

Q: What about the remaining at 0.5 h, 5 µM [17] of the same compound?
A: 100%

Q: What about the remaining at 0.5 h, 5 µM [18] of the same compound?
A: 100%

Q: And the pIC50 [19]?
A: < 4.19

Q: And the pIC50 [20]?
A: 4.34

Q: And the remaining at 0.25 h, 5 µM [21]?
A: 87%

Q: What about the remaining at 1 h, 5 µM [22] of the same compound?
A: 100%

Q: What about the pIC50 [23] of the same compound?
A: < 4.19

Q: And the pIC50 [24]?
A: 5.40 to 5.70
